Data reported in ChEMBL document CHEMBL4257575, “Discovery of Novel Flavonoid Dimers To Reverse Multidrug Resistance Protein 1 (MRP1, ABCC1) Mediated Drug Resistance in Cancers Using a High Throughput Platform with "Click Chemistry"” (J Med Chem, 2018).
The source made the active and inactive calls. No cut-off for these calls is given here.

Columns and labels:
[1] = biological target: T1, Multidrug resistance-associated protein 1 (Homo sapiens, UniProt P33527); test: Inhibition of MRP1 in human 2008/MRP1 cells assessed as potentiation of doxorubicin-induced cytotoxicity by measuring cell survival at 2 uM after 5 days by MTS assay relative to control; assay type: cell-based; details: 120 h
How it was run: (§1)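 2008/MRP1 cells (retroviral human MRP1 transfectant; RPMI 1640, 10% FBS) at 4,000 per well, with 100 nM doxorubicin plus crude, unpurified click products in DMSO: 2 µM in the primary screen, 1 µM in the secondary. Incubated 5 days at 37 °C. MTS/PMS added for 2 h at 37 °C, absorbance read at 490 nm. % survival is relative to wells without DOX or product. Run in triplicate, at least three experiments.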

[2] = biological target: T1, Multidrug resistance-associated protein 1; test: Inhibition of MRP1 in human 2008/MRP1 cells assessed as potentiation of doxorubicin-induced cytotoxicity by measuring cell survival at 1 uM after 5 days by MTS assay relative to control; assay type: cell-based; details: 120 h; how it was run: as §1
[3] = Cytotoxicity against human 2008/MRP1 cells assessed as cell survival at 2 uM after 5 days by MTS assay relative to control; assay type: cell-based; details: read-out: Survival
L929 = test: Cytotoxicity against mouse L929 cells assessed as reduction in cell survival after 5 days by MTS assay; assay type: cell-based; details: L929, 120 h
Homo sapiens [4] = species on record: Homo sapiens; test: Inhibition of P-gp in human LCC6MDR cells assessed as potentiation of paclitaxel-induced cytotoxicity by measuring fold reduction in paclitaxel IC50 at 1 uM after 5 days by MTS assay relative to paclitaxel alone; assay type: cell-based
MRP1 = test: in vitro; details: mouse, L929 cells (IC50) versus 2008/MRP1 cells (EC50)
Mus musculus = test: Time duration at which plasma concentration stays above in vitro EC50 for MRP1 in Balb/c mouse at 10 mg/kg, iv measured up to 360 mins by LC-MS/MS analysis; assay type: ADME, organism-based; details: in vivo, 6 h
How it was run: (§2)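 Female Balb/c mice given 10 mg/kg i.v. (25G needle) of the HCl salt, 1.5 mg/mL in NMP:Cremorphol:Tween 80:H₂O (5:5:4.5:85.5). Cardiac-puncture blood under ether at 15–360 min, 3 mice per time point; plasma spun 16,000 g, stored −20°C. Methanol precipitation with [¹³C6]paclitaxel internal standard; LC-MS/MS, BEH C18, water/methanol with 0.1% formic acid gradient. Mean ± SEM.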

[5] = Plasma concentration in Balb/c mouse at 10 mg/kg, iv measured up to 360 mins by LC-MS/MS analysis; assay type: ADME, organism-based; details: in vivo, 6 h, BLD = below limit of detection; how it was run: as §2
[6] = Solubility in NMP/Cremorphol/Tween80/H2O (5:5:4.5:85.5) formulation; assay type: physicochemical
[7] = biological target: T1, Multidrug resistance-associated protein 1; test: Inhibition of MRP1 in human 2008/MRP1 cells assessed as effect on doxorubicin efflux at 2 uM up to 105 mins by flow cytometric analysis; assay type: cell-based
How it was run: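 Efflux: cells preloaded with 20 µM DOX in supplemented RPMI1640 for 1 h at 37°C, washed, then kept with or without 2 µM modulator. […] Mean ± SEM; paired t test at each time point.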

Homo sapiens [8] = species on record: Homo sapiens; test: Effect on MRP1 expression in human 2008/MRP1 cells up to 5 uM after 3 days by FITC staining based flow cytometry; assay type: functional, cell-based
Homo sapiens [9] = species on record: Homo sapiens; test: Effect on doxorubicin influx in human 2008/P cells at 2 uM incubated up to 60 mins by flow cytometric analysis; assay type: functional, cell-based
Homo sapiens [10] = species on record: Homo sapiens; test: Effect on doxorubicin influx in human 2008/MRP1 cells at 2 uM incubated up to 60 mins by flow cytometric analysis; assay type: functional, cell-based

T1 sequence (P33527 whole entry): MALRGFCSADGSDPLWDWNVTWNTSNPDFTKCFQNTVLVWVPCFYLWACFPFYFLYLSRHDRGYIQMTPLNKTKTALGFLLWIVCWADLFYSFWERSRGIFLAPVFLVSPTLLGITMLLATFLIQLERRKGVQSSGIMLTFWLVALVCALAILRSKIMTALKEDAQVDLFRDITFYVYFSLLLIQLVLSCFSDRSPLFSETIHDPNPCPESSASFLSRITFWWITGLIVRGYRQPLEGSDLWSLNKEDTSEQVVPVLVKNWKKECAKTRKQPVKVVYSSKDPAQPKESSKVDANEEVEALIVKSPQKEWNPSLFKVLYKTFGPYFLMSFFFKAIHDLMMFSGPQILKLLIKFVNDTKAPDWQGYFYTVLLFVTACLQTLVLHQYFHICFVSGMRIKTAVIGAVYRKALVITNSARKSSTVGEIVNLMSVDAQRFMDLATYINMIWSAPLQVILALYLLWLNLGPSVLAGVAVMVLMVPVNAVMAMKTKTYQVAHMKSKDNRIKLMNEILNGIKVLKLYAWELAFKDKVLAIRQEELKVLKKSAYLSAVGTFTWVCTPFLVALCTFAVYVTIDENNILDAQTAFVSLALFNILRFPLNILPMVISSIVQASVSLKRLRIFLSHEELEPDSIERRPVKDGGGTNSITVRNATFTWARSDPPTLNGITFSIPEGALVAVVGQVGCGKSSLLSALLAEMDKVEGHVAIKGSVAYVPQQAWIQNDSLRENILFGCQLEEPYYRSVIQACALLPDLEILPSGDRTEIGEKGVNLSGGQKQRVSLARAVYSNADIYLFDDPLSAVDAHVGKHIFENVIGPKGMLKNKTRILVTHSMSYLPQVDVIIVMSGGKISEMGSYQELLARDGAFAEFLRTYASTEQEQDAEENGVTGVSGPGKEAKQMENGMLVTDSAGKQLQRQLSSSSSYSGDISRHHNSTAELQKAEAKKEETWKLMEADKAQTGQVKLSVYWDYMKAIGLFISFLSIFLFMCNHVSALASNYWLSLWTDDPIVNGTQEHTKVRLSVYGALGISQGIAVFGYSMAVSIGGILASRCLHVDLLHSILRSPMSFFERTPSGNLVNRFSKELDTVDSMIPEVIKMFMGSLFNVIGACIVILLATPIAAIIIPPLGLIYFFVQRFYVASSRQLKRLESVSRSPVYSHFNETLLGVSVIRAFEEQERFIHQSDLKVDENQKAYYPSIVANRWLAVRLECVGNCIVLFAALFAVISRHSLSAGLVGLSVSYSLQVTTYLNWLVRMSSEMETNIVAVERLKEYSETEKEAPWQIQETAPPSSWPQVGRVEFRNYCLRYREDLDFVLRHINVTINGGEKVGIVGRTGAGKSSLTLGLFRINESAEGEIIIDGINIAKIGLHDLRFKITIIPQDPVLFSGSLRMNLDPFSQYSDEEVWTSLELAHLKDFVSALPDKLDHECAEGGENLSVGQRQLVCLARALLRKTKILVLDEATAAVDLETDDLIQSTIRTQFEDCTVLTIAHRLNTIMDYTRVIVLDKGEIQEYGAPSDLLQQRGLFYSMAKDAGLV

O=c1cc(-c2ccccc2)oc2cc(OCCN(Cc3ccccc3)Cc3cn(CCOCCOc4ccc(-c5cc(=O)c6cc(F)ccc6o5)cc4)nn3)ccc12
Survival [1]: 36% | Survival [2]: 46% | viability at 120 h, 2 µM [3]: 87% | IC50 (L929): > 100 µM | Ratio IC50 (Homo sapiens [4]): 26.5 | selectivity ratio (MRP1): > 645

Cc1ccc2oc(-c3ccc(OCCCCc4cn(CCOCCOCCOc5ccc(-c6cc(=O)c7cc(F)ccc7o6)cc5)nn4)cc3)cc(=O)c2c1
Survival [1]: 34% | Survival [2]: 41% | viability at 120 h, 2 µM [3]: 100% | IC50 (L929): > 100 µM | Ratio IC50 (Homo sapiens [4]): 99.2 | selectivity ratio (MRP1): > 461

O=c1cc(-c2ccccc2)oc2cc(OCCN(Cc3ccccc3)Cc3cn(CCOCCOCCOc4ccc(-c5cc(=O)c6cc(F)ccc6o5)cc4)nn3)ccc12
Survival [1]: 44% | Survival [2]: 50% | viability at 120 h, 2 µM [3]: 72% | IC50 (L929): > 100 µM | Ratio IC50 (Homo sapiens [4]): 16.9 | selectivity ratio (MRP1): > 641

Cc1ccc2oc(-c3ccc(OCCCCc4cn(CCOCCOCCOc5ccc(-c6cc(=O)c7cc(C)ccc7o6)cc5)nn4)cc3)cc(=O)c2c1
Survival [1]: 38% | Survival [2]: 50% | viability at 120 h, 2 µM [3]: 100% | IC50 (L929): > 50 µM | Ratio IC50 (Homo sapiens [4]): 58.8 | selectivity ratio (MRP1): > 365

O=c1cc(-c2ccc(OCCOCCOCCn3cc(CCCOc4ccc(-c5cc(=O)c6ccc(F)cc6o5)cc4)nn3)cc2)oc2ccccc12
Survival [1]: 44% | Survival [2]: 51% | viability at 120 h, 2 µM [3]: 93% | IC50 (L929): > 100 µM | Ratio IC50 (Homo sapiens [4]): 4 | selectivity ratio (MRP1): > 481

Cl.O=c1cc(-c2ccc(OCCCc3cn(CCOCCOc4ccc5c(=O)cc(-c6ccccc6)oc5c4)nn3)cc2)oc2cc(F)ccc12
Time (Mus musculus): 90 min

Cc1ccc2oc(-c3ccc(OCCCCc4cn(CCOCCOc5ccc(-c6cc(=O)c7cc(F)ccc7o6)cc5)nn4)cc3)cc(=O)c2c1
Survival [1]: 30% | Survival [2]: 38% | viability at 120 h, 2 µM [3]: 99% | IC50 (L929): > 100 µM | Ratio IC50 (Homo sapiens [4]): 99.2 | selectivity ratio (MRP1): > 400

Cc1ccc2oc(-c3ccc(OCCOCCOCCn4cc(CCCOc5ccc(-c6cc(=O)c7ccc(F)cc7o6)cc5)nn4)cc3)cc(=O)c2c1
Survival [1]: 45% | Survival [2]: 50% | viability at 120 h, 2 µM [3]: 95% | IC50 (L929): > 100 µM | Ratio IC50 (Homo sapiens [4]): 36.9 | selectivity ratio (MRP1): > 826

O=c1cc(-c2ccc(OCCOCCn3cc(CCCCOc4ccc5c(=O)cc(-c6ccccc6)oc5c4)nn3)cc2)oc2ccccc12
Survival [1]: 30% | Survival [2]: 42% | viability at 120 h, 2 µM [3]: 95% | IC50 (L929): > 100 µM | Ratio IC50 (Homo sapiens [4]): 19.8 | selectivity ratio (MRP1): > 1150

Cc1ccc2oc(-c3ccc(OCCOCCOCCOCCOCCOc4ccc(-c5cc(=O)c6cc(C)ccc6o5)cc4)cc3)cc(=O)c2c1
IC50 (L929): > 100 µM | Cp [5]: Bld | solubility [6]: Insoluble

O=c1cc(-c2ccc(OCCCc3cn(CCOCCOCCOc4ccc(-c5cc(=O)c6cc(F)ccc6o5)cc4)nn3)cc2)oc2cc(F)ccc12
Survival [1]: 42% | Survival [2]: 48% | viability at 120 h, 2 µM [3]: 95% | IC50 (L929): > 100 µM | Ratio IC50 (Homo sapiens [4]): 22.7 | selectivity ratio (MRP1): > 971

O=c1cc(-c2ccc(OCCOCCn3cc(CCCOc4ccc5c(=O)cc(-c6ccccc6)oc5c4)nn3)cc2)oc2ccccc12
Survival [1]: 23% | Survival [2]: 30% | viability at 120 h, 2 µM [3]: 92% | IC50 (L929): > 100 µM | Ratio IC50 (Homo sapiens [4]): 19.1 | selectivity ratio (MRP1): > 662

O=c1cc(-c2ccccc2)oc2cc(OCCOCc3cn(CCOCCOCCOc4ccc(-c5oc6ccccc6c(=O)c5OCc5ccccc5)cc4)nn3)ccc12
Survival [1]: 45% | Survival [2]: 48% | viability at 120 h, 2 µM [3]: 95% | IC50 (L929): > 100 µM | Ratio IC50 (Homo sapiens [4]): 46.7 | selectivity ratio (MRP1): > 518

O=c1cc(-c2ccc(OCCOCCn3cc(COCCOc4ccc5c(=O)cc(-c6ccccc6)oc5c4)nn3)cc2)oc2ccccc12
Survival [1]: 31% | Survival [2]: 46% | viability at 120 h, 2 µM [3]: 97% | IC50 (L929): > 50 µM | Ratio IC50 (Homo sapiens [4]): 3.3 | selectivity ratio (MRP1): > 190

O=c1cc(-c2ccc(OCCCc3cn(CCOCCOc4ccc(-c5cc(=O)c6ccccc6o5)cc4)nn3)cc2)oc2ccccc12
Survival [1]: 29% | Survival [2]: 51% | viability at 120 h, 2 µM [3]: 81% | IC50 (L929): 60 µM | Ratio IC50 (Homo sapiens [4]): 31.7 | selectivity ratio (MRP1): 531

O=c1cc(-c2ccccc2)oc2cc(OCCCc3cn(CCOCCOCCOc4ccc(-c5cc(=O)c6cc(F)ccc6o5)cc4)nn3)ccc12
Survival [1]: 48% | Survival [2]: 49% | viability at 120 h, 2 µM [3]: 88% | IC50 (L929): > 100 µM | Ratio IC50 (Homo sapiens [4]): 16 | selectivity ratio (MRP1): > 1050

O=c1cc(-c2ccc(OCCCc3cn(CCOCCOc4ccc5c(=O)cc(-c6ccccc6)oc5c4)nn3)cc2)oc2cc(F)ccc12 [listing 1 of 2 here]
Survival [1]: 41% | Survival [2]: 49% | viability at 120 h, 2 µM [3]: 93% | IC50 (L929): > 100 µM | INH [7]: Active | selectivity ratio (MRP1): > 1890

Cc1ccc2oc(-c3ccc(OCCCCc4cn(CCOCCOc5ccc(-c6cc(=O)c7ccccc7o6)cc5)nn4)cc3)cc(=O)c2c1
Survival [1]: 20% | Survival [2]: 25% | viability at 120 h, 2 µM [3]: 85% | IC50 (L929): > 57 µM | Ratio IC50 (Homo sapiens [4]): 69 | selectivity ratio (MRP1): > 553

O=c1cc(-c2ccccc2)oc2cc(OCCCc3cn(CCOCCOc4ccc5c(=O)cc(-c6ccccc6)oc5c4)nn3)ccc12
Survival [1]: 45% | Survival [2]: 49% | viability at 120 h, 2 µM [3]: 98% | IC50 (L929): > 100 µM | Ratio IC50 (Homo sapiens [4]): 4 | selectivity ratio (MRP1): > 336

O=c1cc(-c2ccc(OCCCc3cn(CCOCCOc4ccc5c(=O)cc(-c6ccccc6)oc5c4)nn3)cc2)oc2cc(F)ccc12 [listing 2 of 2 here]
Activity (Homo sapiens [8]): inactive | Activity (Homo sapiens [9]): inactive | Activity (Homo sapiens [10]): inactive | Ratio IC50 (Homo sapiens [4]): 40.7
